Experimental data reported in ChEMBL document CHEMBL4196178, “Structure-Based Drug Design of Potent Pyrazole Derivatives against Rhinovirus Replication” (J Med Chem, 2018).

Test: Selectivity index, ratio of CC50 for human HeLa Rh cells to EC50 for Rhinovirus B14 capsid infected in human HeLa Rh cells
Format: toxicity, cell-based
Settings: read-out: Ratio CC50/EC50
Outline: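 SI = CC₅₀/EC₅₀ for RV-B14 in HeLa Rh cells, both from the same 3-day 35 °C MTS CPE assay. CC₅₀ was obtained by light-microscope scoring of compound-treated uninfected cells, and EC₅₀ from MTS dose-response. Both values were derived by logarithmic interpolation and reported as median ± median absolute deviation.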

| Compound | selectivity ratio |
| --- | --- |
| O=[N+]([O-])c1cc(Br)ccc1CC(O)c1ccc(-n2cncn2)cc1 (racemic) | 156 |
| O=[N+]([O-])c1cc(Br)ccc1CC(O)c1ccc(-c2ccncc2)cc1 (racemic) | > 424 |
| O=[N+]([O-])c1cc(-c2cccs2)ccc1CC(O)c1ccc(-c2ccncc2)cc1 (racemic) | > 191 |
| Cn1nc(C(F)(F)F)cc1-c1ccc(CC(O)c2ccc(-c3ccncc3)cc2)c([N+](=O)[O-])c1 (racemic) | > 100 |
| O=[N+]([O-])c1cc(Br)ccc1CC(O)c1ccc(-n2cccn2)cc1 (racemic) | 90 |
| O=[N+]([O-])c1cc(F)ccc1CC(O)c1ccc(-n2cccn2)cc1 (racemic) | > 12 |

Test: Cytotoxicity against human HeLa Rh cells assessed as reduction in cell viability after 3 days by MTS assay
Format: cell-based
Settings: not given

| Compound | CC50 at 72 h [µM] |
| --- | --- |
| Cn1cc(-c2ccc(C[C@@H](O)c3ccc(-n4cncn4)cc3)c([N+](=O)[O-])c2)cn1 | > 342 |
| Cn1nc(C(F)(F)F)cc1-c1ccc(CC(O)c2ccc(-n3cncn3)cc2)c([N+](=O)[O-])c1 (racemic) | 21 |
| Cc1noc(C)c1-c1ccc(CC(O)c2ccc(-n3cncn3)cc2)c([N+](=O)[O-])c1 (racemic) | > 256 |
| O=[N+]([O-])c1cc(Br)ccc1CC(O)c1ccc(-n2cncn2)cc1 (racemic) | 39 |
| O=[N+]([O-])c1cc(Br)ccc1CC(O)c1ccc(-c2ccncc2)cc1 (racemic) | > 250 |
| O=[N+]([O-])c1cc(-c2cccs2)ccc1CC(O)c1ccc(-c2ccncc2)cc1 (racemic) | > 248 |
| Cn1nc(C(F)(F)F)cc1-c1ccc(CC(O)c2ccc(-c3ccncc3)cc2)c([N+](=O)[O-])c1 (racemic) | > 100 |
| O=[N+]([O-])c1cc(Br)ccc1CC(O)c1ccc(-n2cccn2)cc1 (racemic) | 22.5 |
| O=[N+]([O-])c1cc(F)ccc1CC(O)c1ccc(-n2cccn2)cc1 (racemic) | > 100 |
| Cc1noc(C)c1-c1ccc(CC(O)c2ccc(-n3cccn3)cc2)c([N+](=O)[O-])c1 (racemic) | 14 |
